Measurements from ChEMBL document CHEMBL1144979, “Combinatorial modification of natural products: synthesis and in vitro analysis of derivatives of thiazole peptide antibiotic GE2270 A: A-ring modifications” (Bioorg Med Chem Lett, 2003).
Converted amounts (≈) assume the structure as drawn.

Assays:
Type in all cases: functional
[1] = test system: Enterococcus faecium; experiment: In vitro antibacterial activity against Vancomycin-susceptible Enterococcus faecium BM4147.1
Procedure, shortened: (§1)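 MICs by NCCLS broth dilution guidelines, modified by adding 0.02% bovine serum albumin to the growth medium; purified, resynthesized compounds tested against the expanded bacterial panel.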

[2] = test system: Enterococcus faecalis; experiment: In vitro antibacterial activity against Vancomycin-resistant Enterococcus faecalis ATCC 51299
[3] = test system: Staphylococcus aureus; experiment: In vitro antibacterial activity against methicillin sensitive Staphylococcus aureus ATCC 25923; procedure, shortened: as §1
[4] = test system: Staphylococcus aureus; experiment: In vitro antibacterial activity against methicillin resistant Staphylococcus aureus (MRSA) ATCC 33591
[5] = test system: Escherichia coli; experiment: In vitro antibacterial activity against Escherichia coli (A G100B); procedure, shortened: as §1
[6] = test system: Haemophilus influenzae; experiment: In vitro antibacterial activity against Haemophilus influenzae (ATTC31517); procedure, shortened: as §1
[7] = test system: Staphylococcus epidermidis; experiment: In vitro antibacterial activity against Staphylococcus epidermidis (ATCC 12228); procedure, shortened: as §1
[8] = test system: Streptococcus pneumoniae; experiment: In vitro antibacterial activity against Streptococcus pneumoniae (ATTC49619); procedure, shortened: as §1
[9] = test system: Streptococcus pyogenes; experiment: In vitro antibacterial activity against Streptococcus pyogenes (ATTC19615); procedure, shortened: as §1
[10] = test system: Haemophilus influenzae; experiment: In vitro antibacterial activity against Haemophilus influenzae (acr, LS-2); procedure, shortened: as §1

Structure (SMILES)	MIC [1]	MIC [2]	MIC [3]	MIC [4]	MIC [5]	MIC [6]	MIC [7]	MIC [8]	MIC [9]	MIC [10]
CNC(=O)C[C@@H]1NC(=O)c2csc(n2)-c2ccc(-c3nc(C(=O)NCCC[N+]4([O-])CCOCC4)cs3)nc2-c2csc(n2)-c2csc(n2)C(C(O)c2ccccc2)NC(=O)CNC(=O)c2nc(sc2COC)[C@H](C(C)C)NC(=O)c2nc1sc2C (stereo partly specified)	1 µg/mL (≈ 0.789 µM)	2 µg/mL (≈ 1.58 µM)	2 µg/mL (≈ 1.58 µM)	2 µg/mL (≈ 1.58 µM)	–	–	–	–	–	–
CNC(=O)C[C@@H]1NC(=O)c2csc(n2)-c2ccc(-c3nc(C(=O)NCCO)cs3)nc2-c2csc(n2)-c2csc(n2)C(C(O)c2ccccc2)NC(=O)CNC(=O)c2nc(sc2COC)[C@H](C(C)C)NC(=O)c2nc1sc2C (stereo partly specified)	0.03 µg/mL (≈ 0.0257 µM)	0.03 µg/mL (≈ 0.0257 µM)	0.06 µg/mL (≈ 0.0514 µM)	0.125 µg/mL (≈ 0.107 µM)	–	–	–	–	–	–
CNC(=O)C[C@@H]1NC(=O)c2csc(n2)-c2ccc(-c3nc(C(=O)N4CC(C(N)=O)C4)cs3)nc2-c2csc(n2)-c2csc(n2)C(C(O)c2ccccc2)NC(=O)CNC(=O)c2nc(sc2COC)[C@H](C(C)C)NC(=O)c2nc1sc2C (stereo partly specified)	–	–	–	0.06 µg/mL (≈ 0.0497 µM)	–	–	–	–	–	–
CNC(=O)C[C@@H]1NC(=O)c2csc(n2)-c2ccc(-c3nc(COC(=O)NCCCC(=O)O)cs3)nc2-c2csc(n2)-c2csc(n2)C(C(O)c2ccccc2)NC(=O)CNC(=O)c2nc(sc2COC)[C@H](C(C)C)NC(=O)c2nc1sc2C (stereo partly specified)	0.06 µg/mL (≈ 0.0484 µM)	0.125 µg/mL (≈ 0.101 µM)	0.25 µg/mL (≈ 0.202 µM)	0.125 µg/mL (≈ 0.101 µM)	> 16 µg/mL	16 µg/mL (≈ 12.9 µM)	0.25 µg/mL (≈ 0.202 µM)	2 µg/mL (≈ 1.61 µM)	8 µg/mL (≈ 6.45 µM)	4 µg/mL (≈ 3.22 µM)
CNC(=O)C[C@@H]1NC(=O)c2csc(n2)-c2ccc(-c3nc(C(=O)NCCCCCC(=O)O)cs3)nc2-c2csc(n2)-c2csc(n2)C(C(O)c2ccccc2)NC(=O)CNC(=O)c2nc(sc2COC)[C@H](C(C)C)NC(=O)c2nc1sc2C (stereo partly specified)	0.03 µg/mL (≈ 0.0242 µM)	0.03 µg/mL (≈ 0.0242 µM)	0.06 µg/mL (≈ 0.0484 µM)	0.015 µg/mL (≈ 0.0121 µM)	–	–	–	–	–	–
CNC(=O)C[C@@H]1NC(=O)c2csc(n2)-c2ccc(-c3nc(C(=O)N4CC(C(=O)N[C@H](CCC(=O)O)C(=O)O)C4)cs3)nc2-c2csc(n2)-c2csc(n2)C(C(O)c2ccccc2)NC(=O)CNC(=O)c2nc(sc2COC)[C@H](C(C)C)NC(=O)c2nc1sc2C (stereo partly specified)	–	–	> 32 µg/mL	> 32 µg/mL	–	–	–	–	–	–
CNC(=O)C[C@@H]1NC(=O)c2csc(n2)-c2ccc(-c3nc(C(=O)NCCCN)cs3)nc2-c2csc(n2)-c2csc(n2)C(C(O)c2ccccc2)NC(=O)CNC(=O)c2nc(sc2COC)[C@H](C(C)C)NC(=O)c2nc1sc2C (stereo partly specified)	2 µg/mL (≈ 1.69 µM)	2 µg/mL (≈ 1.69 µM)	1 µg/mL (≈ 0.846 µM)	1 µg/mL (≈ 0.846 µM)	–	–	–	–	–	–
CNC(=O)C[C@@H]1NC(=O)c2csc(n2)-c2ccc(-c3nc(C(=O)NCCC(=O)O)cs3)nc2-c2csc(n2)-c2csc(n2)C(C(O)c2ccccc2)NC(=O)CNC(=O)c2nc(sc2COC)[C@H](C(C)C)NC(=O)c2nc1sc2C (stereo partly specified)	0.06 µg/mL (≈ 0.0501 µM)	0.06 µg/mL (≈ 0.0501 µM)	0.5 µg/mL (≈ 0.418 µM)	0.5 µg/mL (≈ 0.418 µM)	–	–	–	–	–	–
CNC(=O)C[C@@H]1NC(=O)c2csc(n2)-c2ccc(-c3nc(C(=O)NCCCCN=C(N)N)cs3)nc2-c2csc(n2)-c2csc(n2)C(C(O)c2ccccc2)NC(=O)CNC(=O)c2nc(sc2COC)[C@H](C(C)C)NC(=O)c2nc1sc2C (stereo partly specified)	8 µg/mL (≈ 6.46 µM)	8 µg/mL (≈ 6.46 µM)	8 µg/mL (≈ 6.46 µM)	4 µg/mL (≈ 3.23 µM)	–	–	–	–	–	–
CNC(=O)C[C@@H]1NC(=O)c2csc(n2)-c2ccc(-c3nc(C(=O)NCCCCO)cs3)nc2-c2csc(n2)-c2csc(n2)C(C(O)c2ccccc2)NC(=O)CNC(=O)c2nc(sc2COC)[C@H](C(C)C)NC(=O)c2nc1sc2C (stereo partly specified)	0.06 µg/mL (≈ 0.0501 µM)	0.125 µg/mL (≈ 0.104 µM)	0.125 µg/mL (≈ 0.104 µM)	0.125 µg/mL (≈ 0.104 µM)	–	–	–	–	–	–
CNC(=O)C[C@@H]1NC(=O)c2csc(n2)-c2ccc(-c3nc(C(=O)N[C@@H](CO)C(=O)N4CCC[C@H]4C(N)=O)cs3)nc2-c2csc(n2)-c2csc(n2)C(C(O)c2ccccc2)NC(=O)CNC(=O)c2nc(sc2COC)[C@H](C(C)C)NC(=O)c2nc1sc2C (stereo partly specified)	–	–	–	0.25 µg/mL (≈ 0.191 µM)	–	–	–	–	–	–
CNC(=O)C[C@@H]1NC(=O)c2csc(n2)-c2ccc(-c3nc(C(=O)NCCN)cs3)nc2-c2csc(n2)-c2csc(n2)C(C(O)c2ccccc2)NC(=O)CNC(=O)c2nc(sc2COC)[C@H](C(C)C)NC(=O)c2nc1sc2C (stereo partly specified)	2 µg/mL (≈ 1.71 µM)	2 µg/mL (≈ 1.71 µM)	2 µg/mL (≈ 1.71 µM)	1 µg/mL (≈ 0.857 µM)	–	–	–	–	–	–
CNC(=O)C[C@@H]1NC(=O)c2csc(n2)-c2ccc(-c3nc(C(=O)NCCN4CCOCC4)cs3)nc2-c2csc(n2)-c2csc(n2)C(C(O)c2ccccc2)NC(=O)CNC(=O)c2nc(sc2COC)[C@H](C(C)C)NC(=O)c2nc1sc2C (stereo partly specified)	0.06 µg/mL (≈ 0.0485 µM)	0.06 µg/mL (≈ 0.0485 µM)	0.5 µg/mL (≈ 0.404 µM)	0.25 µg/mL (≈ 0.202 µM)	–	–	–	–	–	–
CN[C@H](CC(C)C)C(=O)N[C@H]1C(=O)N[C@@H](CC(N)=O)C(=O)N[C@H]2C(=O)N[C@H]3C(=O)N[C@H](C(=O)N[C@H](C(=O)O)c4cc(O)cc(O)c4-c4cc3ccc4O)[C@H](O)c3ccc(c(Cl)c3)Oc3cc2cc(c3O[C@@H]2O[C@H](CO)[C@@H](O)[C@H](O)[C@H]2O[C@H]2C[C@](C)(N)[C@H](O)[C@H](C)O2)Oc2ccc(cc2Cl)[C@H]1O [VANCOMYCIN]	–	> 16 µg/mL	–	–	> 16 µg/mL	> 16 µg/mL	–	0.125 µg/mL (≈ 0.0863 µM)	0.25 µg/mL (≈ 0.173 µM)	> 16 µg/mL
